Screens (PubChem BioAssay)
Compounds with a hit are over-represented: about 4.9% of the library has one in this group of screens.
NF-kB expr up: NF-kB expression increase, human neuronal cells; NF-kB reporter expression; hits give high values; fold change at 12.5 µM; 190,000 compounds, 1.6% hits; AID 1239; in the data active means fold change above about 3.3
STAT3 activator: increases IL-6 driven STAT3 reporter signal; U3A cells, IL-6 STAT3-luciferase reporter, luminescence; 100% = signal with IL-6 EC80 alone; activation (% of control), % at 5.6 µM; 190,000 compounds, 0.91% hits;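 active means activation above the screen-wide mean of compound activation plus 3 SD, cut at about 130% in these data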
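Material: human U3A cells carrying STAT3-luciferase construct. Measured by: reporter luminescence signal. Timing: compound 1 h, then IL-6 6 h at 37 °C.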
STAT3 blocker: inhibitors of IL-6 induced STAT3 signaling; inhibition, % at 5.5 µM; AID 862; 190,000 compounds, 0.89% hits; U3A cells, IL-6 STAT3-luciferase reporter, luminescence; host cell line lacks STAT1;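 active means inhibition above the mean inhibition across all screened compounds plus 3 SD, cut at about 44% in these data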
APP 5'UTR act: APP 5'UTR luciferase reporter activation. SH-SY5Y APP 5'UTR luciferase reporter, luminescence; zero percent = DMSO vehicle wells. activation, % at 2 µM. 190,000 compounds, 1% hits. AID 1276;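 active means activation above a set limit, based on mean plus 3 SD of controls, cut at about 140% in these data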
STAT1 inh: STAT1 signaling inhibition | 200,000 compounds, 0.35% hits | inhibition, % at 5.5 µM | NIH 3T3 STAT1-luciferase reporter, IFN-gamma, luminescence | AID 920;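 active means inhibition above a set limit, the mean inhibition across all tested compounds plus 3 SD, cut at about 34% in these data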
STAT1 act: STAT1 signaling activation; NIH 3T3 STAT1-luciferase reporter, IFN-gamma, luminescence; 100% = IFN-gamma alone, no compound; 200,000 compounds, 2.6% hits; activation (% of control), % at 5.5 µM;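 active means activation above the screen-wide mean activation plus 3 SD, cut at about 130% in these data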
Large screens that a line does not name were inactive.

c1ccc(CSc2ccc(-c3cccnc3)nn2)cc1	STAT1 act 133.9
CCSc1nnc2c(n1)[nH]c1c(C)cccc12	STAT1 act 139
COc1ccccc1-c1nc(-c2ccc(Br)cc2)no1	NF-kB expr up 4.7, STAT3 activator 135, APP 5'UTR act 162, STAT1 act 135
c1csc(-c2noc(COc3ccc4c(c3)CCCC4)n2)c1	NF-kB expr up 4.4, STAT1 act 132.1
CN(CCc1ccccn1)C(=O)CCC1CCCN(C(=O)c2c3c(nn2C)CCCC3)C1 (configuration not stated)	none
Cc1ccc(-c2nc3ccc(C(=O)O)cc3nc2-c2ccc(C)cc2)cc1	none
CC(C)NC(=O)CCNC(=O)c1ccc(F)cc1	none
Cc1ccc(NC(=O)c2ccc(OC(=O)COc3ccc(Cl)c(C)c3)cc2)cc1	STAT1 act 140
Cc1cc(C)c(S(=O)(=O)N2CCCOC2CNC(=O)C(=O)NCc2ccncc2)c(C)c1 (configuration not stated)	none
CN(C(=O)c1cc(-n2cnnc2)ccc1Cl)c1ccccc1	none
CN(C)S(=O)(=O)Oc1ccc(C(=O)Nc2cccc(C(F)(F)F)c2)cc1	none
COc1ccccc1NC(=O)c1csc2c1CCCC2	none
O=C(Nc1ccccc1C(=O)N/N=C/c1ccco1)c1ccc(F)cc1	none
Cc1ccc(S(=O)(=O)NN2C(=O)c3ccccc3NC2c2ccccn2)cc1 (configuration not stated)	none
O=C(COC(=O)c1ccc([N+](=O)[O-])s1)NCc1ccccc1	none
O=C(Nc1nnc(-c2cccs2)s1)C1CC1	STAT1 act 130.4
CC(=O)Oc1ccc(NC(=O)CSc2ccccc2)cc1	NF-kB expr up 4.2
CCOc1ccc(/C=N/O)cc1	none
COc1ccc(-c2noc(-c3ccc4c(c3)OCO4)n2)cc1	NF-kB expr up 3.9
CN=C(c1ccco1)n1c(=S)nc(-c2ccco2)n(C)c1=S	STAT3 activator 134.9
NC(=O)C(=O)N/N=C/c1cccc(C(F)(F)F)c1	none
Cc1ccc(N/C(N)=N/c2nc(C)cc(N3CCCCC3)n2)c(C)c1	STAT1 inh 36
OC1(c2cccc(C(F)(F)F)c2)CCN(c2ccc(-c3ccccc3)nn2)CC1	STAT1 act 141
O=C1c2ccccc2S(=O)(=O)N1Cc1nc2ccccc2s1	STAT3 blocker 61, STAT1 inh 52
N/C(=N\OC(=O)COc1ccc2ccccc2c1)c1ccccn1	none
COc1cc(/C=N/NS(=O)(=O)c2ccc(C)cc2)ccc1OCc1cccc(C(=O)O)c1	STAT3 blocker 47.1, STAT1 inh 72.1
O=C(O)Cc1ccc2sc(-c3ccccc3)nc2c1	none
CCOc1ccc(C(CC(=O)O)n2cnnn2)cc1 (configuration not stated)	none
CC1CC(C)CN(C(=O)Cn2cc(C=O)c3ccccc32)C1 (configuration not stated)	none
CC(=O)c1cccc(NC(=S)NC(=O)c2ccccc2C)c1	none
COc1ccc(C2CCCN2C(=S)Nc2cccc(C)c2C)cc1OC (configuration not stated)	none
CN(C)c1ccc(C(=S)NC2CCCCC2)cc1	NF-kB expr up 3.4, STAT1 act 132
Cc1cc(C(=O)COC(=O)c2ccc[nH]c2=O)c(C)n1-c1ccc(F)cc1	none
C=CCOC(=O)/C(=C\c1cccc2ccccc12)NC(=O)c1ccccc1	STAT1 act 135.8
O=C(/C=C/Nc1ccc(Br)cc1F)c1ccco1	NF-kB expr up 4.7, STAT3 blocker 96, STAT1 inh 81
COCCNC(=O)c1ccc2ccccc2n1	none
COc1ccc(CNC(=O)c2ccc(C(C)(C)C)cc2)cc1	STAT1 act 138
CCN1CCN(c2ccc(NC(=O)c3ccc([N+](=O)[O-])o3)cc2Cl)CC1	STAT1 act 148
CCC(=O)Nc1ccc(NC(=O)c2ccco2)cc1	STAT1 act 131
CCCCNC(=S)Nc1cccc(C(C)=O)c1	none
COc1c(F)c(F)c(C(=O)Nc2c(C)cc(Br)cc2C)c(F)c1F	none
